Data: ChEMBL document CHEMBL3414546, “Design, synthesis and structure-activity relationship of oxazolidinone derivatives containing novel S4 ligand as FXa inhibitors” (Eur J Med Chem, 2015)
pIC50: −log10 of the molar value. Values after ≈ are worked out from the molar mass of the structure shown.

Key:
[1] = target: T1, Coagulation factor X (Homo sapiens, UniProt P00742); assay: Inhibition of human F10a using S-2765 as substrate at 0.1 uM after 45 mins by spectra max analysis relative to control
In short: (§1)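 Purified human FXa (10 ng) was used with chromogenic substrate S-2765 at 500 µM in 50 mM Tris-HCl pH 7.5, […], 1 mM CaCl2 and 2.5% DMSO (final). Compound was incubated for 45 min at 37 °C, and absorbance was read at 405 nm. Percent inhibition came from reaction velocity versus DMSO control. IC50 was taken from a plot of inhibition against concentration.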

[2] = target: T1, Coagulation factor X; assay: Inhibition of F10a in human plasma assessed as doubling of prothombin time
In short: (§2)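 Citrated (3.8% sodium citrate) blood from healthy human volunteers or rabbit was spun at 2000 g for 10 min. The DMSO stock was diluted in plasma, 5–7 inhibitor concentrations were tested, and prothrombin time was read with Thromborel-S on an automated temperature-controlled coagulometer in duplicate. PTCT2 (the concentration doubling clotting time) came from regression of the concentration-response curve.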

[3] = target: T1, Coagulation factor X; assay: Inhibition of F10a in human plasma assessed as doubling of activated partial thromboplastin time
In short: (§3)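 Plasma came from human volunteer or rabbit blood anticoagulated with 3.8% sodium citrate and centrifuged at 2000 g for 10 min. The DMSO stock was serially diluted in plasma. Clotting time was measured on control plasma and on plasma with five to seven inhibitor concentrations. The concentration doubling clotting time was estimated from the concentration-response curve.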

[4] = target: T2, Coagulation factor X (Oryctolagus cuniculus, UniProt O19045); assay: Inhibition of F10a in rabbit plasma assessed as doubling of prothombin time; in short: as §2
T2 sequence (O19045 whole entry): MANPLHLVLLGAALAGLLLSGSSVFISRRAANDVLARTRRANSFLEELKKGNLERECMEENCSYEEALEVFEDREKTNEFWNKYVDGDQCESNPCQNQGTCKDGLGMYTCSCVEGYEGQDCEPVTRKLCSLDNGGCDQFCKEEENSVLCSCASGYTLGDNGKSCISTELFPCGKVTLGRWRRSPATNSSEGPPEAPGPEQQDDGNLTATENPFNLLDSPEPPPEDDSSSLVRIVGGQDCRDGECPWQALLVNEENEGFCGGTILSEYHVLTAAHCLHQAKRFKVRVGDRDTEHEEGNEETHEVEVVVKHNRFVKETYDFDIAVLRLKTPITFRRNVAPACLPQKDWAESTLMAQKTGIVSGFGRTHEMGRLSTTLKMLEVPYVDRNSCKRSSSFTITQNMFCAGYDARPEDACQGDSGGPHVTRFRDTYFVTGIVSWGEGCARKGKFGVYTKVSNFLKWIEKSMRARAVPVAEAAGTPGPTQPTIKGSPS

[5] = target: T2, Coagulation factor X; assay: Inhibition of F10a in rabbit plasma assessed as doubling of activated partial thromboplastin time; in short: as §3
[6] = target: T1, Coagulation factor X; assay: Inhibition of human F10a using S-2765 as substrate after 45 mins by spectra max analysis; in short: as §1
[7] = Solubility of the compound by Chinese pharmacopoeia 2010 edition of the second collection method; format: physicochemical

T1 sequence (P00742 41-179 limits assumed): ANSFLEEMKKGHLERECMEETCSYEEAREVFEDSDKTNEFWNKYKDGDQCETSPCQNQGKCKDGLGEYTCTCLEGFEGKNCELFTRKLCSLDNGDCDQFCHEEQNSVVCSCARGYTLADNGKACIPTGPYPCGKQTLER
T1 sequence (P00742 235-488 limits assumed): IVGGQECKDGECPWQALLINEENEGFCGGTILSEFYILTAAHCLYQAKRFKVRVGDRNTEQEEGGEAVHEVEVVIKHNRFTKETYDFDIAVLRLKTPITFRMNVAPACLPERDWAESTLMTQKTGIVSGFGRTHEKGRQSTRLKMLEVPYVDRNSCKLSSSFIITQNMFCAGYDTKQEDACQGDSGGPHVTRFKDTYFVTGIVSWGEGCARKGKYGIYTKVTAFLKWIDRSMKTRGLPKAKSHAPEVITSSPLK

SMILES	inhibition [1]	pIC50 [2]	pIC50 [3]	pIC50 [4]	pIC50 [5]	pIC50 [6]	solubility [7]
CC1CCN(Cc2cc3ccccc3n2-c2ccc(N3C[C@H](CNC(=O)c4ccc(Cl)s4)OC3=O)cc2)CC1	56%	4.98	4.92	4.92	4.88	–	–
O=C(NC[C@H]1CN(c2ccc(-n3cccc3CN3CCOCC3)cc2)C(=O)O1)c1ccc(Cl)s1	76%	5.53	5.48	5.50	5.45	–	–
CC1CCN(Cc2cccn2-c2ccc(N3C[C@H](CNC(=O)c4ccc(Cl)s4)OC3=O)cc2)CC1	70%	5.49	5.45	5.46	5.42	–	–
CC1CCN(Cc2csc(-c3ccc(N4C[C@H](CNC(=O)c5ccc(Cl)s5)OC4=O)cc3)n2)CC1	68%	5.52	5.47	5.42	5.40	–	–
O=C(NC[C@H]1CN(c2ccc(-n3c(CN4CCOCC4)cc4ccccc43)cc2)C(=O)O1)c1ccc(Cl)s1	58%	4.99	4.95	4.95	–	–	25.8 µg/mL (≈ 46.8 µM)
CN1CCN(Cc2cc3ccccc3n2-c2ccc(N3C[C@H](CNC(=O)c4ccc(Cl)s4)OC3=O)cc2)CC1	45%	4.95	–	4.88	–	–	–
CN1CCN(Cc2csc(-c3ccc(N4C[C@H](CNC(=O)c5ccc(Cl)s5)OC4=O)cc3)n2)CC1	56%	5.41	5.39	5.37	5.29	–	33.2 µg/mL (≈ 62.4 µM)
O=C(NC[C@H]1CN(c2ccc(-c3nc(CN4CCOCC4)cs3)cc2)C(=O)O1)c1ccc(Cl)s1	62%	5.44	5.42	5.39	5.32	–	–
O=C(NC[C@H]1CN(c2ccc(-n3c(CN4CCCCC4)cc4ccccc43)cc2)C(=O)O1)c1ccc(Cl)s1	52%	4.96	–	4.94	–	–	–
CN(C)Cc1cc2ccccc2n1-c1ccc(N2C[C@H](CNC(=O)c3ccc(Cl)s3)OC2=O)cc1	69%	5.24	5.22	5.23	5.21	–	–
CN1CCN(Cc2cccn2-c2ccc(N3C[C@H](CNC(=O)c4ccc(Cl)s4)OC3=O)cc2)CC1	71%	5.42	5.40	5.41	5.38	–	–
CCN(CC)Cc1cc2ccccc2n1-c1ccc(N2C[C@H](CNC(=O)c3ccc(Cl)s3)OC2=O)cc1	61%	5.27	5.26	5.22	5.21	–	–

Continued by rising pIC50 [4], values first:

inhibition [1]	pIC50 [2]	pIC50 [3]	pIC50 [4]	pIC50 [5]	pIC50 [6]	solubility [7]	SMILES
72%	5.57	5.53	5.51	5.46	–	–	O=C(NC[C@H]1CN(c2ccc(-c3nc(CN4CCCCC4)cs3)cc2)C(=O)O1)c1ccc(Cl)s1
73%	5.55	5.51	5.53	5.44	–	20.4 µg/mL (≈ 39.2 µM)	O=C(NC[C@H]1CN(c2cc(F)c(-n3cccc3CN3CCCC3)c(F)c2)C(=O)O1)c1ccc(Cl)s1
82%	5.58	5.55	5.54	5.49	–	–	O=C(NC[C@H]1CN(c2ccc(-n3cccc3CN3CCCCC3)cc2)C(=O)O1)c1ccc(Cl)s1
79%	5.62	5.57	5.56	5.52	–	–	O=C(NC[C@H]1CN(c2ccc(-c3nc(CN4CCCC4)cs3)cc2)C(=O)O1)c1ccc(Cl)s1
88%	5.74	5.64	5.70	5.59	–	–	CN(C)Cc1cccn1-c1cc(F)c(N2C[C@H](CNC(=O)c3ccc(Cl)s3)OC2=O)c(F)c1
89%	5.78	5.73	5.78	5.72	–	–	CNCc1csc(-c2ccc(N3C[C@H](CNC(=O)c4ccc(Cl)s4)OC3=O)cc2)n1
89%	5.85	5.77	5.80	5.70	–	–	O=C(NC[C@H]1CN(c2ccc(-n3cccc3CN3CCCC3)cc2)C(=O)O1)c1ccc(Cl)s1
91%	6.06	6.01	6.04	5.91	–	–	CN(C)Cc1csc(-c2ccc(N3C[C@H](CNC(=O)c4ccc(Cl)s4)OC3=O)cc2)n1
90%	6.19	5.88	6.04	5.80	8.18	10.2 µg/mL (≈ 21.4 µM)	CN(C)Cc1cccn1-c1ccc(N2C[C@H](CNC(=O)c3ccc(Cl)s3)OC2=O)cc1F
93%	6.19	6.10	6.05	5.94	–	–	CCNCc1csc(-c2ccc(N3C[C@H](CNC(=O)c4ccc(Cl)s4)OC3=O)cc2)n1
92%	6.15	5.88	6.09	5.82	–	–	O=C(NC[C@H]1CN(c2ccc(-n3cccc3CN3CCC3)cc2)C(=O)O1)c1ccc(Cl)s1
98%	6.21	5.92	6.11	5.86	8.14	–	CN(C)Cc1cccn1-c1ccc(N2C[C@H](CNC(=O)c3ccc(Cl)s3)OC2=O)cc1
100%	6.29	6.09	6.14	5.99	8.02	–	CCN(CC)Cc1csc(-c2ccc(N3C[C@H](CNC(=O)c4ccc(Cl)s4)OC3=O)cc2)n1
100%	–	–	6.29	6.07	–	–	O=C(NC[C@H]1CN(c2ccc(N3CCOCC3=O)cc2)C(=O)O1)c1ccc(Cl)s1 [RIVAROXABAN]
100%	6.82	6.52	6.34	6.12	8.70	6.9 µg/mL (≈ 14.2 µM)	CCN(CC)Cc1cccn1-c1ccc(N2C[C@H](CNC(=O)c3ccc(Cl)s3)OC2=O)cc1
